According to ChEMBL document CHEMBL1136326, “New benzylidenethiazolidinediones as antibacterial agents” (2003):
In brackets after ≈: the same amount, converted by molar mass.

What was measured:
Format in all cases: functional
[1] = tested on: Enterococcus faecalis; experiment: Minimal inhibitory concentration (antibacterial activity) against Enterococcus faecalis 7 (EFAE)
Method in brief: (§1)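 Broth microdilution in cation-adjusted Mueller Hinton broth. Compounds in DMSO were diluted 1:10 with water to a 256 ug/mL solution, then serially 2-fold diluted, giving 0.06 to 64 μg/mL. Inoculum about 1 × 10^6 cfu/mL. Incubation at 35 C for 24 h. MIC is the lowest concentration that inhibits visible growth.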

[2] = Minimal inhibitory concentration (antibacterial activity) against […] ERY2 (SPNE); method in brief: as §1
[3] = tested on: Staphylococcus aureus; experiment: Minimal inhibitory concentration (antibacterial activity) against Staphylococcus aureus Oxford (SAUR); method in brief: as §1
[4] = Enterococcus faecalis, read-out: MIC
[5] = Streptococcus pneumoniae, read-out: MIC
[6] = Staphylococcus aureus, read-out: MIC

MIC [1, 4] [µg/mL] | MIC [2, 5] [µg/mL] | MIC [3, 6] [µg/mL] | MIC [1] [µg/mL] | MIC [2] [µg/mL] | MIC [3] [µg/mL] | SMILES
16 (≈ 34.3 µM) | 32 (≈ 68.6 µM) | 16 (≈ 34.3 µM) |  |  |  | CCCc1c(OCC(O)COc2ccc(/C=C3\OC(=O)NC3=O)cc2)ccc(Cl)c1Cl (centres undefined)
 |  |  | 4 (≈ 8.06 µM) | 1 (≈ 2.01 µM) | 8 (≈ 16.1 µM) | CCCc1c(OCC(O)COc2ccc(/C=C3\SC(=O)N(C)C3=O)cc2)ccc(Cl)c1Cl (stereo in doubt; 12)
4 (≈ 8.29 µM) | 2 (≈ 4.15 µM) | 2 (≈ 4.15 µM) |  |  |  | CCCc1c(OC[C@@H](O)COc2ccc(/C=C3\SC(=O)NC3=O)cc2)ccc(Cl)c1Cl
> 64 | > 64 | > 64 |  |  |  | O=C1NC(=O)/C(=C/c2ccc(OCC(O)COc3ccc(Cl)c(Cl)c3Cl)cc2)S1 (centres undefined)
64 (≈ 138 µM) | 64 (≈ 138 µM) | > 64 |  |  |  | CCCc1c(OCC(O)COc2ccc(/C=C3\CC(=O)NC3=O)cc2)ccc(Cl)c1Cl (centres undefined)
32 (≈ 66.5 µM) | 2 (≈ 4.15 µM) | 16 (≈ 33.2 µM) |  |  |  | CCCc1c(OCC(N)COc2ccc(/C=C3\SC(=O)NC3=O)cc2)ccc(Cl)c1Cl (centres undefined)
 |  |  | >64 | >64 | >64 | CCCc1c(OCC(O)COc2ccc(/C=C3\SC(=O)N(C)C3=O)cc2)ccc(Cl)c1Cl (stereo in doubt; 6)
64 (≈ 133 µM) | 1 (≈ 2.07 µM) | 1 (≈ 2.07 µM) |  |  |  | CCCc1c(OC[C@H](O)COc2ccc(/C=C3\SC(=O)NC3=O)cc2)ccc(Cl)c1Cl
> 64 | > 64 | > 64 |  |  |  | CCCc1c(OCC(=O)COc2ccc(/C=C3\SC(=O)NC3=O)cc2)ccc(Cl)c1Cl
4 (≈ 8.6 µM) | 4 (≈ 8.6 µM) | 4 (≈ 8.6 µM) |  |  |  | CCCc1c(OCC(O)COc2ccc(/C=C3\NC(=O)NC3=O)cc2)ccc(Cl)c1Cl (centres undefined)

Further lines, the compound ahead of its results:

SMILES | MIC [1, 4] [µg/mL] | MIC [2, 5] [µg/mL] | MIC [3, 6] [µg/mL] | MIC [1] [µg/mL] | MIC [2] [µg/mL] | MIC [3] [µg/mL]
CCc1ccccc1OCC(O)COc1ccc(/C=C2\SC(=O)NC2=O)cc1 (centres undefined) | 32 (≈ 80.1 µM) | 16 (≈ 40.1 µM) | 16 (≈ 40.1 µM) |  |  | 
CCCc1c(OCCCOc2ccc(/C=C3\SC(=O)NC3=O)cc2)ccc(Cl)c1Cl | > 64 | > 64 | > 64 |  |  | 
O=C1NC(=O)/C(=C/c2ccc(OCC(O)COc3ccccc3)cc2)S1 (centres undefined) | > 64 | 64 (≈ 172 µM) | > 64 |  |  | 
CCCc1ccccc1OCC(O)COc1ccc(/C=C2\SC(=O)NC2=O)cc1 (centres undefined) | > 64 | 2 (≈ 4.84 µM) | 16 (≈ 38.7 µM) |  |  | 
CCCc1c(OCC(O)COc2ccc(CC3SC(=O)NC3=O)cc2)ccc(Cl)c1Cl (centres undefined) | 16 (≈ 33 µM) | 8 (≈ 16.5 µM) | 8 (≈ 16.5 µM) |  |  | 
O=C1NC(=O)/C(=C/c2ccc(OCC(O)COc3ccc(Cl)c(Cl)c3)cc2)S1 (centres undefined) | > 64 | > 64 | > 64 |  |  | 
Cc1ccccc1OCC(O)COc1ccc(/C=C2\SC(=O)NC2=O)cc1 (centres undefined) | > 64 | 32 (≈ 83 µM) | 64 (≈ 166 µM) |  |  | 
CCCc1cc(Cl)c(Cl)cc1OCC(O)COc1ccc(/C=C2\SC(=O)NC2=O)cc1 (centres undefined) | 8 (≈ 16.6 µM) | 4 (≈ 8.29 µM) | 8 (≈ 16.6 µM) |  |  | 
